Legend:
PSN-1 cells = experiment: MTT cytotoxicity, 72 h, PSN-1 pancreatic cancer cells; type: cell-based, human; conditions: read-out: IC50 (μM) ± S.D., PSN-1, MTT test
How it was run: (§1)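 Cells were kept in log phase at 37 °C, 5% CO₂, in RPMI-1640 with 10% fetal calf serum, penicillin/streptomycin and 2 mM L-glutamine. […] MTT read-out after 72 h exposure, absorbance 570 nm versus untreated wells. IC50 from 4-parameter logistic model; means of at least three independent experiments.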

MCF-7 cells = experiment: MTT cytotoxicity, 72 h, MCF-7 breast cancer cells; type: cell-based, human; conditions: read-out: IC50 (μM) ± S.D., MCF-7, MTT test
How it was run: as §1

U-1285 cells = experiment: MTT cytotoxicity, 72 h, U-1285 small cell lung cancer cells; type: cell-based, human; conditions: read-out: IC50 (μM) ± S.D., U-1285, MTT test
How it was run: as §1

B-CPAP cells = experiment: MTT cytotoxicity, 72 h, B-CPAP thyroid cancer cells; type: cell-based, human; conditions: read-out: IC50 (μM) ± S.D., B-CPAP, MTT test
How it was run: as §1

[1] = system: human cancer cell line panel; experiment: MTT cytotoxicity across the in-house human cancer cell line panel; type: cell-based; conditions: MTT test, 72 h
How it was run: as §1

LoVo cells [2] = experiment: MTT cytotoxicity, 72 h, LoVo colon cancer cells; type: cell-based, human; conditions: read-out: IC50 (μM) ± S.D., LoVo, MTT test, 2D monolayer
How it was run: as §1

LoVo OXP cells = experiment: MTT cytotoxicity, 72 h, oxaliplatin-resistant LoVo OXP colon cancer cells; type: cell-based, human
How it was run: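 Oxaliplatin-resistant LoVo OXP subline obtained by growing LoVo cells in increasing oxaliplatin concentrations, with 17 months of resistant-clone selection. Paired with parental LoVo cells in RPMI-1640 with 10% fetal calf serum and 2 mM L-glutamine. 72 h MTT exposure with test compound in DMSO (final 0.5%), absorbance 570 nm. IC50 fitted by 4-parameter logistic model from at least three independent experiments.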

LoVo spheroids = experiment: 3D spheroid culture, acid phosphatase; type: cell-based, human; conditions: read-out: IC50 (μM) ± S.D., LoVo spheroids; 3D spheroids, 72 h, APH assay
How it was run: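 LoVo spheroids formed from 2.5 × 10³ cells per well in round-bottom non-treated wells, in phenol red free F-12 HAMs medium with 10% fetal calf serum plus 20% methyl cellulose stock solution. Test compound added from DMSO stock (final DMSO 0.5%) at increasing concentrations for 72 h. Viability by modified acid phosphatase assay at 405 nm. IC50 from 4-parameter logistic fit; means of at least three independent experiments.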

LoVo cells [3] = experiment: Hoechst 33258 staining, morphological analysis of cell death mode; type: cell-based, human; conditions: 48 h with IC50
How it was run: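 LoVo cells were seeded at 5 × 10⁴ per well on tissue-culture slides, grown 24 h and washed twice with PBS. They were then treated with test compound, stained 5 min with 10 μg mL⁻¹ Hoechst 33258 in PBS, and examined for nuclear morphology by confocal microscopy at 40× and 10×.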

[4] = target: protein disulfide isomerase (PDI) (Homo sapiens, UniProt P07237); experiment: Cell-free PDI inhibition; type: biochemical
protein disulfide isomerase (PDI), sequence (P07237 18-508): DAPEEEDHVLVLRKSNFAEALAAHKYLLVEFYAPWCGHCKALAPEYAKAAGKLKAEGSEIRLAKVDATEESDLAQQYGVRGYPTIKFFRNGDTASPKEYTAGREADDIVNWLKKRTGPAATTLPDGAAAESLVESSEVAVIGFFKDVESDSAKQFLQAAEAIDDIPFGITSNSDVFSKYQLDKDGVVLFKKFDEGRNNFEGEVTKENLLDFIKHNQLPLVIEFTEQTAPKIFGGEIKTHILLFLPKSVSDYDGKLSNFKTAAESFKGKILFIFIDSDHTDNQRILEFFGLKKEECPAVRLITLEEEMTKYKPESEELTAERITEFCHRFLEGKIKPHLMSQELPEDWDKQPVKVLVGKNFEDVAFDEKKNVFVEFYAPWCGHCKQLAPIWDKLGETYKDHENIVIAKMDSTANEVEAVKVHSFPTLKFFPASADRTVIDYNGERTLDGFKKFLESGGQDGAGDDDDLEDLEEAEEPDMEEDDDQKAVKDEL

HEK-293 cells = experiment: MTT cytotoxicity, 72 h, non-tumor HEK-293 embryonic kidney cells; type: cell-based, human

Cc1cc(C)n(C(C(=O)OC(C)C)n2nc(C)cc2C)n1 [L^2OiPr, [HC(3,5-Me2pz)2COO^iPr]]
IC50 (PSN-1 cells): > 50 µM
IC50 (MCF-7 cells): > 50 µM
IC50 (U-1285 cells): > 50 µM
IC50 (B-CPAP cells): > 50 µM
cytotoxic effect against all tested cancer cell lines [1]: completely ineffective
IC50 (LoVo cells [2]): > 50 µM

O=C1[O][Pt]2([NH][C@@H]3CCCC[C@H]3[NH]2)[O]C1=O [Oxaliplatin, oxaliplatin, reference compound]
R.F. = IC50 (resistant subline)/IC50 (wild-type cells) (LoVo OXP cells): 13
IC50 (LoVo cells [2]): 1.1 ± 0.6 µM

CC(C)OC(=O)C(n1cccn1)n1cccn1 [L^OiPr, [HC(pz)2COO^iPr]]
IC50 (PSN-1 cells): > 50 µM
IC50 (MCF-7 cells): > 50 µM
IC50 (U-1285 cells): > 50 µM
IC50 (B-CPAP cells): > 50 µM
cytotoxic effect against all tested cancer cell lines [1]: completely ineffective
IC50 (LoVo cells [2]): > 50 µM

N.N.[Cl][Pt][Cl] [Cisplatin, cisplatin, reference compound]
IC50 (PSN-1 cells): 12.1 ± 2.8 µM
IC50 (LoVo spheroids): 60.6 ± 6.3 µM
IC50 (MCF-7 cells): 13.9 ± 1.3 µM
morphological changes (cell death mode) (LoVo cells [3]): classical morphological features of apoptosis induction
IC50 (U-1285 cells): 2.1 ± 0.8 µM
IC50 (B-CPAP cells): 18.5 ± 4.1 µM
IC50 (LoVo cells [2]): 7.6 ± 1.5 µM

C1N2CN3CN1CP(C2)C3.Cc1cc(C)n(C(C(=O)OC(C)C)n2nc(C)cc2C)n1.F[P-](F)(F)(F)(F)F.[Cu+] [compound 4, [Cu(L^2OiPr)(PTA)]PF6]
IC50 (PSN-1 cells): 18.2 ± 0.8 µM
IC50 (LoVo spheroids): 144 ± 7.8 µM
reduction of PDI catalytic activity ([4]; highest tested dose (50 μM)): about 80%
IC50 ([4]; read-out: IC50 for PDI inhibition, cell-free, Proteostat kit): 13.7 µM
IC50 (MCF-7 cells): 14 ± 1.7 µM
morphological changes (cell death mode) (LoVo cells [3]): no classical hallmarks of apoptosis
IC50 (U-1285 cells): 11.9 ± 1.9 µM
IC50 (B-CPAP cells): 14.3 ± 0.9 µM
R.F. = IC50 (resistant subline)/IC50 (wild-type cells) (LoVo OXP cells): 1.9
fold more effective than complex 2 (average IC50) [1]: 2 fold
IC50 ([1]; read-out: average IC50 across the human cancer cell lines): 12.3 µM
IC50 (LoVo cells [2]): 7.8 ± 1.5 µM
S.I. = average IC50 normal cells/average IC50 for the malignant cells (HEK-293 cells; HEK-293 vs malignant cells): > 4.0
IC50 (HEK-293 cells; read-out: IC50 (μM) ± S.D., HEK-293, MTT test, 72 h, non-tumor cells): > 50 µM

Reference: PMC11605304 (RSC Medicinal Chemistry, 2024)
